# Shown are actives, neighbours in structure and some others; about 4.8% of the full set was active somewhere.
# T cruzi repl: inhibitors of intracellular T. cruzi growth, primary screen, luminescence, NIH3T3 host cells; T. cruzi beta-gal in NIH3T3, 90 h; 1.4% of 300,000 active; inhibition, % (concentration not given with the values);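 active = mean inhibition across valid replicates above about 55%, limit read from the data; inconclusive = mean below that limit but half or more replicates reach it; inactive = mean below it, under half of replicates reach it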;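 also: signal also drops with host cell toxicity which is not excluded here; 0% = plate median of DMSO wells and 100% = zero luminescence signal; higher percent means less beta-gal luminescence so fewer parasites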
#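 Read-out: Parasite load inhibition, % | Test system: Mouse NIH/3T3 fibroblasts infected with β-gal-expressing T. cruzi Tulahuen C4 | Amount: 5,000 cells/well | Medium: DMEM, 2% fetal bovine serum | Signal: GalScreen β-gal luminescence, detergent lysis, 60 min | Timing: 3 h attach, ≥90 h co-culture | Also added: Tulahuen C4 trypomastigotes, 5000/well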
# WT yeast gro inh: growth inhibition of WT strain, primary screen, mitochondrial fusion inhibitor project, WT and mutant strains, chemical genetic. inhibition, % at 10 µM. mitochondrial fusion phenotypic screen. 2.1% of 190,000 active; in the data active = inhibition above about 58%; tested in S. cerevisiae
# CSC inhib: cancer stem cell viability inhibitors, primary screen, luminescence | cancer stem cell-like cells viability | inhibition, % at 7.5 µM | 1.1% of 300,000 active; in the data active = inhibition above about 75%; inconclusive = no clear call, values can overlap the other calls; tested in HMLE shEcad cells
# Efflux pump inh: inhibitors of Candida efflux pumps in yeast, primary screen, S. cerevisiae, Nile Red, multiplex; inhibition, % at 10 µM; S. cerevisiae Candida pump triplex; 0.44% of 330,000 active; AID 485275, 2010;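 active = plate passing quality check with inhibition over a set limit, or well fluorescence over plate mean plus 4 SD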;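 also: Nile Red retained in pooled yeast measured as flow cytometry median fluorescence; 0% = buffer negative control and 100% = Enniatin B positive control; higher means more Nile Red kept so more efflux inhibition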
# Mot1-301 SUMO: yeast Mot1-301 growth rescue at high temperature, primary screen, SUMOylation pathway inhibitor project, S. cerevisiae, ATP luminescence, 38.5C; growth rescue, % at 18.8 µM; AID 2716, 2010; 1% of 320,000 active; S. cerevisiae Mot1-301 growth rescue; percent above DMSO median, 100 means doubled;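 active = every valid replicate shows activation above 250% relative to neutral control wells; inactive = the rest, any valid replicate at or below 250%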;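 also: OY570 slx delta 5 strain wells were the positive control but not used for scaling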
# Beta cell apopt: inhibitors of cytokine-induced beta cell apoptosis, primary screen, luminescence | INS-1E cytokine-induced death, ATP luminescence, 48 h; percent of positive-control rescue, neutral wells zero | protection from apoptosis, % (concentration not given with the values) | 0.8% of 300,000 active;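 active = Every replicate reaches about 75%, or at least half do and their mean reaches it too, limit read from the data; inconclusive = At least half of replicates reach the limit but their mean does not; inactive = Under half of replicates reach the limit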;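 also: 0% = cytokine-treated negative control wells and 100% = positive control rescue; higher means more ATP so stronger rescue from cytokine killing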
# * = called active by the depositor; u = inconclusive; x = not tested or not shown; + = active, no number.
SMILES,T cruzi repl,WT yeast gro inh,CSC inhib,Efflux pump inh,Mot1-301 SUMO,Beta cell apopt
O=C(N/N=C\c1ccc(Cl)s1)c1ccc(Cn2cccn2)o1,-15,-16,3,0,-2,-4
Oc1ccc(/C=N/Nc2ccc(C(F)(F)F)cn2)c(O)c1,13,x,102*,0,331,73
CCc1cc2c(=O)c(-c3nc4ccccc4[nH]3)coc2c(CN2CCCCC2C)c1O (stereo unspecified),-4,x,8,0,121,9
FC(F)(F)c1cc(CCN2C(=S)NC[C@@H]2CC2CCCCC2)cc(C(F)(F)F)c1,29,x,97*,0,219,7
COc1ccccc1N1CCN(C(=O)c2sc3nc(C)nc(N4CCN(c5ccccn5)CC4)c3c2C)CC1,21,x,14,0,-18,-3
Cc1ccc(CNCC(O)(c2ccccc2)c2ccc(Cl)cc2)cc1 (stereo unspecified),47,69*,x,x,x,x
O=C(N/C=N/OCc1ccc(Cl)cc1Cl)NOCc1ncc(C(F)(F)F)cc1Cl,0,69*,124*,0,-11,-18
CC1CN(C(=O)CCS(=O)(=O)c2ccccc2)CC(C)O1 (stereo unspecified),-9,x,2,0,178,-5
CCn1c(=O)c([N+](=O)[O-])c(Cl)c2ccccc21,71*,62*,u,0,98,77*
CCOC(=O)c1sc(NC(=O)/C=C/c2cnn(CC)c2C)c(C(=O)OCC)c1C,30,63*,21,0,-11,10
FC(F)(F)c1cccc(CN2CCC(c3cc(-c4cccs4)n[nH]3)CC2)c1,61*,21,57,0,-19,24
O=C(CO/N=C/c1ccc(OC(F)F)cc1)NC1CCCCCC1,3,33,0,0,-13,-5
Cc1c(C(=O)OCC(C)(C)CN(C)C)oc2ccccc12,8,6,30,0,8,-2
O=C(CN1CCOCC1)Nc1cccc(C(=O)Nc2cccc(C(F)(F)F)c2)c1,3,-8,-12,0,-3,-2
Cc1ccccc1Oc1ccc(NC(=O)C2CC=CCC2C(=O)O)cc1 (stereo unspecified),-21,-5,-8,3,53,-2
CCOC(=O)C1=C(c2ccccc2)N=C2SCC(=O)N2C1c1ccc2c(c1)OCO2 (stereo unspecified),-15,60*,-18,0,-18,-9
O=C(NC(=S)Nc1ccccc1N1CCCCC1)c1ccco1,-7,73*,41,0,-1,4
OCCc1c[nH]c2ccc(OCc3ccccc3)cc12,-7,x,-9,0,9,-1
COc1cccc(OC)c1OCCCOc1ccc(C)cc1Br,11,67*,7,0,13,-3
COc1cccc(CC(=O)OCC(=O)NCC(=O)Nc2cccc(C)c2C)c1,-6,x,-3,0,-19,-5
Cc1ccc(Nc2nc(N)c([N+](=O)[O-])c(NCc3ccco3)n2)cc1,15,5,14,0,-3,0
COc1ccc2c(C)nc(Nc3nc(-c4ccccc4)cc(=O)[nH]3)nc2c1,37,x,107*,0,8,35
C#CCOCCOCCOCCNc1nc(N2CCN(C(=O)CCCCCCCCCCNC(=O)[C@H]([C@@H](C)CC)n3cc(CCCCN=C(N)N)nn3)CC2)nc(N2CCN(C(=O)CCCCCCCCCCNC(=O)[C@H](CCCCN)n3cc(C)nn3)CC2)n1,x,x,22,1,204,98*
Cc1cc(Nc2ccccc2)nc(NCc2ccccc2)n1,37,64,34,0,1,101*
Oc1ccc(N=Nc2ccc3c(c2)OCCO3)c2ncccc12,68*,x,98*,0,-13,96*
SMILES,T cruzi repl,WT yeast gro inh,CSC inhib,Efflux pump inh,Mot1-301 SUMO,Beta cell apopt
COc1ccccc1-c1nnc(NC(=O)c2ccc(S(=O)(=O)N(C)C)cc2)o1,-11,3,13,0,57,-1
CC1CCCC(C)N1S(=O)(=O)c1ccc(S(=O)(=O)NCCc2ccncc2)cc1 (stereo unspecified),57*,-6,-18,0,7,x
CC(C)Cc1ccc(CN2CCCC(NC(=O)CCN3CCCO3)C2)cc1 (stereo unspecified),51,x,4,0,5,0
C=CCn1nnnc1SCC(=O)Nc1ccccc1C(=O)OC,-13,-4,-7,0,-19,-7
O=c1[nH]c(=O)n([C@H]2C[C@H](O)[C@@H](CO)O2)cc1C(F)(F)F,-7,-4,71,0,-1,5
O=S(=O)(NCc1ccccc1)c1ccc(-n2cccn2)cc1,-10,x,7,0,3,-2
O=c1c2ccccc2ncn1-c1ccc([N+](=O)[O-])cc1[N+](=O)[O-],63*,x,24,0,-14,20
CCCCCCCCCS(=O)(=O)N/N=C/c1cccc([N+](=O)[O-])c1,-21,88*,24,0,130,-11
CC(C)c1ccc(N2C(=O)CC(Sc3ncccn3)C2=O)cc1 (stereo unspecified),0,x,1,0,7,-5
Cc1ccccc1OCCCCc1c(C)n[nH]c1C,15,76*,5,0,-7,49
N=C(N)SCc1cn(-c2ccccc2)nc1-c1ccc(Br)cc1,55*,85*,x,x,x,x
C/C(=N\NC(=O)c1nnn(-c2nonc2N)c1CN1CCCCC1)c1ccccc1O,0,x,81*,0,-12,28
COc1ccc(S(=O)(=O)NCCSCc2cccc(C)c2)cc1Br,2,65*,20,0,7,-2
OC1CCN(Cc2ccc(OCc3ccccc3)cc2)CC1,61*,x,14,0,86,2
O=C(N/N=C/c1cc([N+](=O)[O-])ccc1O)c1cccc(NC(=O)c2cccc(Cl)c2)c1,19,x,14,1,-20,81*
O=C(Nc1cccc(NC(=O)c2ccc([N+](=O)[O-])o2)c1)c1ccco1,21,x,87*,0,26,-3
Cc1cc(C)c(S(=O)(=O)c2cccc(Cl)c2)c(Cl)n1,-1,-5,-14,0,-3,-3
CCOC(=O)C1CCCN(S(=O)(=O)c2ccc(C)cc2)C1 (stereo unspecified),1,11,14,0,135,0
CCc1c(C#N)c(SCCC(=O)Nc2cccc(OC)c2)nc2c1C(=O)CC(C)(C)C2,28,x,25,0,7,-7
O=C1C=C(c2ccc3c(c2)OCCO3)C[C@@H](c2ccc(F)cc2)C1,x,x,35,0,-13,-3
Cc1cc(C)c(C#N)c(SCC(=O)C(C)(C)C)n1,72*,-1,x,0,-1,x
C=CCNc1ncnc2c1ncn2C1OC(CO)C(O)C1O (stereo unspecified),-10,-13,77*,0,0,0
Cc1cccc(C(=O)NC(NCc2ccco2)C(Cl)(Cl)Cl)c1 (stereo unspecified),-7,8,-1,0,-15,x

# Screening results from PubChem.
